The stoichiometry N is a count of units in the complex or per binding partner.

Values joined by “and” are separate entries in the source; they are usually repeats but may differ in a detail not shown here. Identical values can stand only once. Like-named read-outs stand apart in the source and are kept apart here.

Five molecules from article PMC2857698 (Biochemistry, 2010) can be followed below.

In assay [1] the target is Rsn5-NPF1 peptide (first NPF motif of Rabenosyn-5) (UniProt Q9H1K0). As to the kind of experiment: ITC. To be noted: pH 7.0; 20 C; 0 mM KCl added; 1 mM CaCl2; 25 mM MOPS pH 7.0.
Assay [2] shares this target. Nature of the assay: ITC. To be noted: pH 7.0; 20 C; 0 mM KCl added; 1 mM CaCl2; 25 mM MOPS pH 7.0. The source holds these as a separate data set.
A further assay has as its system EH domain of EHD1. Nature of the assay: ITC of NPF peptides binding to EHD1 EH. Further details: species or system mouse. The conditions noted are these: ITC, 25 mM MOPS pH 7.0, 1 mM CaCl2. An outline of the steps:
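Mouse EHD1 EH domain (V437–E534) expressed as a GST fusion, purified on glutathione resin and thrombin-cleaved on beads. Protein and peptides were dialysed at 4°C against 25 mM MOPS pH 7.0, 1 mM CaCl2, with KCl varied where applicable. ITC was run at 20°C unless stated (5–25°C), with 50–200 μM protein in the cell and peptide titrant 10-fold higher. Single-site fit gave Ka, n and ΔH; ΔG = −RTlnKa, and TΔS came from ΔG = ΔH − TΔS.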

In assay [3] the target is EH domain of EHD1 (mouse), residues V437 to E534 (mouse) (UniProt Q9WVK4).
The target of assay [4] is T1, EH domain of EHD1 (mouse), residues V437 to E534 (mouse, UniProt Q9WVK4 437-534).
T1 sequence (looked up): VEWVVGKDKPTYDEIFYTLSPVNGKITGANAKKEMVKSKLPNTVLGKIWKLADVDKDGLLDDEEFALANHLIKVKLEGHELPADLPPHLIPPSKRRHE
Nature of the assay: ITC. A general note: Isothermal titration calorimetry measures the heat released or taken up as one component is titrated into another.

The target in assay [5] is T1, EH domain of EHD1 (mouse), residues …. Nature of the assay: ITC. This is another data set of the same source.
For assay [6] the target is unchanged. Nature of the assay: ITC. This is another data set of the same source.
The target is the same in assay [7]. As to the kind of experiment: ITC. This is another data set of the same source.
Assay [8] has the same target. Nature of the assay: ITC. This is another data set of the same source.
Assay [9] has the same target. As to the kind of experiment: ITC. This is another data set of the same source.
The target of a further assay is T2, EH domain of Reps1.
T2 chain: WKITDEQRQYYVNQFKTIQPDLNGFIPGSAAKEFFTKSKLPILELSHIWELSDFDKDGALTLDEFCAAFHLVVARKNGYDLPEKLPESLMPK
As to the kind of experiment: ITC.

For assay [10], the target named is T1, EH domain of EHD1 (mouse), residues …. As to the kind of experiment: ITC. The source holds these as a separate data set.
Assay [11] shares this target. Nature of the assay: ITC. This is another data set of the same source.
The target is the same in assay [12]. Nature of the assay: ITC. This is another data set of the same source.
The target is the same in assay [13]. As to the kind of experiment: ITC. The source holds these as a separate data set.
For assay [14] the target is unchanged. As to the kind of experiment: ITC. The source holds these as a separate data set.
Assay [15] shares this target. Nature of the assay: ITC. The source holds these as a separate data set.
Assay [16] has the same target. Nature of the assay: ITC. The source holds these as a separate data set.

Rsn5-NPF1 peptide (first NPF motif of Rabenosyn-5), sequence (Q9H1K0 whole entry, looked up, tested part not stated): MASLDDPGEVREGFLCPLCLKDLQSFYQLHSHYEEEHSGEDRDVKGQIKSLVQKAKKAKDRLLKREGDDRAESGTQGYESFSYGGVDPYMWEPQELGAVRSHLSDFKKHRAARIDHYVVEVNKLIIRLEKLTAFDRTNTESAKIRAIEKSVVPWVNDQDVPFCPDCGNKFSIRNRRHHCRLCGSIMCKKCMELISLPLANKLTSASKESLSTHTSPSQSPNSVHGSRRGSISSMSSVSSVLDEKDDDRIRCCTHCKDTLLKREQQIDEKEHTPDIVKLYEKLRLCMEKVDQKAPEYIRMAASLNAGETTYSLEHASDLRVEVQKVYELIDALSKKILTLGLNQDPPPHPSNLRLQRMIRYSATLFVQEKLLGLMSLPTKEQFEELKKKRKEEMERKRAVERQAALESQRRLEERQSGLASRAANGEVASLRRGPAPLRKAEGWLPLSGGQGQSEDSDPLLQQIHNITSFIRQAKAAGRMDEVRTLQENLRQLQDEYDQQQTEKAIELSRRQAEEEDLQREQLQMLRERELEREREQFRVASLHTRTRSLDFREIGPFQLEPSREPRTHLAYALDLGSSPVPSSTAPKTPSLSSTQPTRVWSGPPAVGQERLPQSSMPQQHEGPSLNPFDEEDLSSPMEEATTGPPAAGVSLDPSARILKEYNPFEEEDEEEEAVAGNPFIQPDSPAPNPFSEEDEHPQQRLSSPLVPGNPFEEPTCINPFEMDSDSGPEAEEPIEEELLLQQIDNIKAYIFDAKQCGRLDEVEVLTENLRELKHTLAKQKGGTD

As to “EHD1 EH domain (EH domain-containing protein 1, C-terminal EH domain)”, the ΔH in [1] and in assay [2] was -11.3 kcal/mol each time.
For the molecule Ac-YESTNPFTAK-NH2 [Rfp2-NPF2], the Ka with EH domain of EHD1 (5.0 °C) amounted to 17800 M⁻¹; in the assay on EH domain of EHD1 (10.0 °C) it was 12800 M⁻¹; in the assay on EH domain of EHD1 (15.0 °C), 9390 M⁻¹; in the assay with EH domain of EHD1 (20 °C, KCl 75.0 mM), 6460 M⁻¹; in the assay with EH domain of EHD1 (20 °C, KCl 150.0 mM), 6910 M⁻¹; in the assay with EH domain of EHD1 (20 °C, KCl 300.0 mM) it was 7490 M⁻¹. In addition, the Ka in the assay on EH domain of EHD1 (20 °C, KCl 450.0 mM) worked out at 7810 M⁻¹; in the assay with EH domain of EHD1 (25.0 °C), 4700 M⁻¹. The TΔS is -3.867 kcal/mol in the assay with EH domain of EHD1 (5.0 °C); -4.729 kcal/mol in the assay on EH domain of EHD1 (10.0 °C); -5.562 kcal/mol in the assay with EH domain of EHD1 (15.0 °C); -6.802 kcal/mol in the assay on EH domain of EHD1 (20.0 °C); -6.744 kcal/mol with EH domain of EHD1 (20 °C, KCl 75.0 mM); -6.802 kcal/mol with EH domain of EHD1 (20 °C, KCl 150.0 mM). For the same molecule, the TΔS in the assay with EH domain of EHD1 (20 °C, KCl 300.0 mM) is -6.568 kcal/mol; in the assay with EH domain of EHD1 (20 °C, KCl 450.0 mM), -6.069 kcal/mol; in the assay on EH domain of EHD1 (25.0 °C) it was -8.32 kcal/mol. Moreover, the ΔH was -9.279 kcal/mol in the assay with EH domain of EHD1 (5.0 °C); -10.04 kcal/mol with EH domain of EHD1 (10.0 °C); -10.79 kcal/mol in the assay on EH domain of EHD1 (15.0 °C); -11.92 kcal/mol in the assay on EH domain of EHD1 (20.0 °C); -11.84 kcal/mol in the assay on EH domain of EHD1 (20 °C, KCl 75.0 mM); -11.96 kcal/mol in the assay on EH domain of EHD1 (20 °C, KCl 150.0 mM). In addition, the ΔH is -11.77 kcal/mol with EH domain of EHD1 (20 °C, KCl 300.0 mM); -11.29 kcal/mol with EH domain of EHD1 (20 °C, KCl 450.0 mM); -13.32 kcal/mol with EH domain of EHD1 (25.0 °C). Besides, the ΔS is given as −13.9 cal mol^−1 K^−1 with EH domain of EHD1 (5.0 °C); −16.7 cal mol^−1 K^−1 with EH domain of EHD1 (10.0 °C); −19.3 cal mol^−1 K^−1 with EH domain of EHD1 (15.0 °C); −23.2 cal mol^−1 K^−1 in the assay with EH domain of EHD1 (20.0 °C); −23.0 cal mol^−1 K^−1 with EH domain of EHD1 (20 °C, KCl 75.0 mM); −23.2 cal mol^−1 K^−1 in the assay with EH domain of EHD1 (20 °C, KCl 150.0 mM). The ΔS with EH domain of EHD1 (20 °C, KCl 300.0 mM) is reported as −22.4 cal mol^−1 K^−1; in the assay on EH domain of EHD1 (20 °C, KCl 450.0 mM) it was −20.7 cal mol^−1 K^−1; with EH domain of EHD1 (25.0 °C), −27.9 cal mol^−1 K^−1. In addition, the ΔG in the assay with EH domain of EHD1 (10.0 °C) was -5.316 kcal/mol; in the assay on EH domain of EHD1 (15.0 °C), -5.233 kcal/mol; in the assay on EH domain of EHD1 (20.0 °C), -5.122 kcal/mol; with EH domain of EHD1 (20 °C, KCl 75.0 mM), -5.106 kcal/mol; in the assay with EH domain of EHD1 (20 °C, KCl 150.0 mM) it was -5.145 kcal/mol; in the assay with EH domain of EHD1 (20 °C, KCl 300.0 mM), -5.192 kcal/mol. Besides, the ΔG in the assay on EH domain of EHD1 (20 °C, KCl 450.0 mM) was -5.217 kcal/mol; in the assay with EH domain of EHD1 (25.0 °C), -5.005 kcal/mol.
In the case of “Rabenosyn-5 peptide containing two NPF motifs”, the stoichiometry N in assay [3] stood at 2.
On to Ac-YESTNPFTAK-NH2 [Rfp2-NPF2, peptide of NPF2 of Rab11-Fip2 (Ac-YESTNPFTAK-NH2)], for which the Ka was 7810 M⁻¹ in assay [4]; 6640 M⁻¹ and 7030 M⁻¹ in assay [5]; 4700 M⁻¹ in assay [6]; 6910 M⁻¹ in [7]; 9390 M⁻¹ in [8]; 12800 M⁻¹ in [9]. Further, the Ka in the assay with EH domain of Reps1 was 2000 M⁻¹; in assay [10], 17800 M⁻¹; in assay [11], 6460 M⁻¹; in [12], 7490 M⁻¹. Further, the dH in [4] is -11.3 kcal/mol; in assay [5], -11.9 kcal/mol and -11.8 kcal/mol; in assay [6] it was -13.3 kcal/mol; in assay [7], -12 kcal/mol; in assay [8], -10.8 kcal/mol; in assay [9], -10 kcal/mol. The figures for the dH in [10], in [11] and in [12] were -9.28 kcal/mol, -11.8 kcal/mol and -11.8 kcal/mol, respectively. In addition, the “stoichiometry N” value in assay [4] was 1.04; in assay [5] it was 1.03 and 1.01; in assay [6], 0.99; in assay [7], 1.02; in assay [8], 1.03; in assay [9], 1.02. The “stoichiometry N” value in assay [10] came out at 0.97; in assay [11], 0.96; in assay [12], 0.99.
Ac-GPSLNPFDEED-NH2 [Rsn5-NPF1, peptide of NPF1 of Rabenosyn-5 (Ac-GPSLNPFDEED-NH2)]: the Ka is 17800 M⁻¹ in [4]; 814000 M⁻¹ and 861000 M⁻¹ in assay [5]; 606000 M⁻¹ in assay [6]; 86500 M⁻¹ in assay [13]; 53000 M⁻¹ in assay [7]; 1.1e+06 M⁻¹ in assay [8]. The Ka in assay [9] was determined as 1.71e+06 M⁻¹; in assay [14] it was 168000 M⁻¹; with EH domain of Reps1 it was 2000 M⁻¹; in assay [10], 2.03e+06 M⁻¹; in assay [15] it was 302000 M⁻¹; in [11] it was 115000 M⁻¹. In addition, the Ka turned out to be 24800 M⁻¹ in [12] and 65000 M⁻¹ in assay [16]. For the same molecule, the dH in [4] was -10.4 kcal/mol; in [5], -11.3 kcal/mol; in [6], -11.9 kcal/mol; in assay [13], -10.9 kcal/mol; in [7], -10.5 kcal/mol; in assay [8], -10.4 kcal/mol. For the same molecule, the dH is -9.68 kcal/mol in [9]; -10.4 kcal/mol in assay [14]; -8.99 kcal/mol in assay [10]; -10.4 kcal/mol in assay [15]; -10.3 kcal/mol in [11]; -10.3 kcal/mol in [12]. Besides, the dH in assay [16] is -10.5 kcal/mol. Further, the “stoichiometry N” value in assay [4] is 1.04; in assay [5], 0.98 and 1.02; in assay [6], 0.98; in [13], 0.99; in assay [7], 1.09; in assay [8], 0.99. Moreover, the “stoichiometry N” value worked out at 0.98 in assay [9]; 0.97 in [14]; 0.98 in assay [10]; 0.97 in [15]; 0.95 in assay [11]; 1.04 in [12]. Also, in [16], the “stoichiometry N” value worked out at 1.05.
